The source made the active and inactive calls. No cut-off for these calls is given here.
Key:
[1] = biological target: T1, Aurora kinase A (Homo sapiens) (UniProt O14965); experiment: Inhibition of Aurora A (unknown origin) at 10 uM using [33P]-ATP and 10 uM ATP after 2 hrs
T1 sequence (whole entry): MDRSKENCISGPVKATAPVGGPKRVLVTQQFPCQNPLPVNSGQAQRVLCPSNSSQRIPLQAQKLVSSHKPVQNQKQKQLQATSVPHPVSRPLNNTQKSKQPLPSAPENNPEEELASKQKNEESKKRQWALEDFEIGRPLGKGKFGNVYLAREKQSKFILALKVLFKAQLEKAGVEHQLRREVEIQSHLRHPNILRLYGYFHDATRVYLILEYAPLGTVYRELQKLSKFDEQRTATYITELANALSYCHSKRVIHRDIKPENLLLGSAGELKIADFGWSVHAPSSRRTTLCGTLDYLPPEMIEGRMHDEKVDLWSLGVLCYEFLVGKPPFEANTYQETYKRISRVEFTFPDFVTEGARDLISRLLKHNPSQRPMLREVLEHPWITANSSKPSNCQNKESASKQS

[2] = biological target: T2, Aurora kinase B (Homo sapiens, UniProt Q96GD4); experiment: Inhibition of Aurora B (unknown origin) at 10 uM using [33P]-ATP and 10 uM ATP after 2 hrs
[3] = biological target: T3, Aurora kinase A (Homo sapiens, UniProt O14965); experiment: Inhibition of Aurora A (unknown origin) using [33P]-ATP and 10 uM ATP after 2 hrs
T3 sequence (O14965 whole entry): T1 sequence (whole entry)

[4] = biological target: T2, Aurora kinase B; experiment: Inhibition of Aurora B (unknown origin) using [33P]-ATP and 10 uM ATP after 2 hrs
[5] = tested on: Epidermal growth factor receptor (Homo sapiens), P00533 [L858R]; experiment: Inhibition of EGFR L858R mutant (unknown origin) at 10 uM; format: protein assay
How it was run: (§1)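 Single 10 µM concentration against a 40-kinase panel on the radiometric HotSpot platform. Kinase and substrate were added before ³³P-ATP started the reaction, which ran 2 h at room temperature.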

[6] = biological target: Glycogen synthase kinase-3 beta (Homo sapiens) (UniProt P49841); experiment: Inhibition of GSK3beta (unknown origin) at 10 uM; how it was run: as §1
[7] = biological target: Serine/threonine-protein kinase pim-1 (Homo sapiens) (UniProt P11309); experiment: Inhibition of […] (unknown origin) at 10 uM; how it was run: as §1
[8] = biological target: T1, Aurora kinase A (Homo sapiens); experiment: Inhibition of Aurora A (unknown origin) at 10 uM

T2 sequence (Q96GD4 whole entry): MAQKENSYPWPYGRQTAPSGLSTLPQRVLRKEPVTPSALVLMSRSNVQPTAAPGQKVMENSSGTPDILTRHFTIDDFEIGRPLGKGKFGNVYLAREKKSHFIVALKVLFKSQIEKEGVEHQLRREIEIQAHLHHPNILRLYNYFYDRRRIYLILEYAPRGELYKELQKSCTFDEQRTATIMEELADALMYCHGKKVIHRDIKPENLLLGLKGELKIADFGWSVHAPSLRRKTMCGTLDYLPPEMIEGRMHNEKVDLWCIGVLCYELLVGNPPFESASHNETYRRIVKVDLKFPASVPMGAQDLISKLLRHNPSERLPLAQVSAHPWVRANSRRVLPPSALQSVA
Sequence of Glycogen synthase kinase-3 beta (Homo sapiens) (P49841 whole entry, looked up): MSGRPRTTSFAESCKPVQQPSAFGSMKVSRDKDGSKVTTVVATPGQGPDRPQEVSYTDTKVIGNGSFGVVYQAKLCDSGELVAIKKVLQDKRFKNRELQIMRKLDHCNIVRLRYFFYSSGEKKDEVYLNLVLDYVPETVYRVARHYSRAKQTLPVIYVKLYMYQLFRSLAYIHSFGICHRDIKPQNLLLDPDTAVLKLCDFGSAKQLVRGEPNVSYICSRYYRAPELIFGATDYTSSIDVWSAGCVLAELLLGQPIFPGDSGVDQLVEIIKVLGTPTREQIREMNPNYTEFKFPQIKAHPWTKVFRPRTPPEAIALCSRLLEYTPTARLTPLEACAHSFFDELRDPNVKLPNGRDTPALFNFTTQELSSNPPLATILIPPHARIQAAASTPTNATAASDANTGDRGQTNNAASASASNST
Sequence of Serine/threonine-protein kinase pim-1 (Homo sapiens) (P11309 whole entry, looked up): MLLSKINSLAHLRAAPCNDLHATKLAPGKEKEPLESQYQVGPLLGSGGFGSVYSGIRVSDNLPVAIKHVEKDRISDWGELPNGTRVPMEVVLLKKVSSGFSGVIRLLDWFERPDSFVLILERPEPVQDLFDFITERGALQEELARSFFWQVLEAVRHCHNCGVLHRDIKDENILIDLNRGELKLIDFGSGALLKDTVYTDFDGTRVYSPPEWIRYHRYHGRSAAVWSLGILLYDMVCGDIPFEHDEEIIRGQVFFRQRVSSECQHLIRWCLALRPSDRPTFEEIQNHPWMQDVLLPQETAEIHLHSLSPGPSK
Sequence of Epidermal growth factor receptor (Homo sapiens), P00533 [L858R] (P00533 whole entry L858R): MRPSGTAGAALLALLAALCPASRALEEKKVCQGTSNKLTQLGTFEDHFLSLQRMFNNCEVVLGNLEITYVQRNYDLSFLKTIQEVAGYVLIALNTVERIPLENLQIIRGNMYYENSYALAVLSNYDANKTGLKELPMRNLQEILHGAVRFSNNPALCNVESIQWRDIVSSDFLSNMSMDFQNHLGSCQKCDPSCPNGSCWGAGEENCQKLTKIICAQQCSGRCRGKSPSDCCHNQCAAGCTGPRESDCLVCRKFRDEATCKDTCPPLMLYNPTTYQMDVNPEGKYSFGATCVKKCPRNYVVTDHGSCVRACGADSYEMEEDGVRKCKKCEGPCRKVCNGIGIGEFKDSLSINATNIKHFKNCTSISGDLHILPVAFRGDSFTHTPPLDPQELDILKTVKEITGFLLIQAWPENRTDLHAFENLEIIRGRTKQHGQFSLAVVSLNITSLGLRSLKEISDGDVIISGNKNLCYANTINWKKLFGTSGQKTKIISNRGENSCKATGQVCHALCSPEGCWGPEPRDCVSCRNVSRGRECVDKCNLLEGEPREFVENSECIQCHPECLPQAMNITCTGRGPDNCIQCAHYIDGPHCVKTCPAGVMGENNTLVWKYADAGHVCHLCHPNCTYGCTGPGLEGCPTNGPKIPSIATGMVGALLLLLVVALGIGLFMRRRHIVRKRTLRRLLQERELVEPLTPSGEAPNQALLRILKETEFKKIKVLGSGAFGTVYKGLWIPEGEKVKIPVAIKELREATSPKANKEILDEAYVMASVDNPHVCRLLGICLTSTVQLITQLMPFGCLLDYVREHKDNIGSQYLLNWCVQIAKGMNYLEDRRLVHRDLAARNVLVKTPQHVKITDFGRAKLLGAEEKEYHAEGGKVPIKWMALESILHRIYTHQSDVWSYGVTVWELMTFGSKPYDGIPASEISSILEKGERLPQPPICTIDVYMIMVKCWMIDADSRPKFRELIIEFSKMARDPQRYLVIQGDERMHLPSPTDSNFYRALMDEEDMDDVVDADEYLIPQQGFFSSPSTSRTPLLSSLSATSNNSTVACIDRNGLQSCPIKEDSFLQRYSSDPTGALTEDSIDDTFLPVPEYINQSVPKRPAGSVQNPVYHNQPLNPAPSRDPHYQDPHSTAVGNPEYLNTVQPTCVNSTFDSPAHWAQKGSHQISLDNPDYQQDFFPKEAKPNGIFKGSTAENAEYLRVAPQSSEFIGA

Row | Compound | inhibition [1] | inhibition [2] | IC50 [3] | IC50 [4] | inhibition [5] | inhibition [6] | inhibition [7] | inhibition [8]
1 | COC(=O)c1cccc(-c2cn(-c3ccc(O)c(C(=O)Nc4cccc(C(F)(F)F)c4)c3)nn2)c1 | 90.5% | 57.3% | 1820 nM | 63.2 µM |  |  |  | 
2 | COc1cc(OC)cc(-c2cn(-c3ccc(O)c(C(=O)Nc4cccc(C(F)(F)F)c4)c3)nn2)c1 |  |  |  |  | Active | Active | Active | 74.5%
3 | COC(=O)c1cccc(NC(=O)c2cc(-n3cc(-c4cc(OC)cc(OC)c4)nn3)ccc2O)c1 | 90.2% | 71.3% | 370 nM | 3.58 µM |  |  |  | 
4 | COc1cccc(NC(=O)c2cc(-n3cc(-c4cc(OC)cc(OC)c4)nn3)ccc2O)c1 | 83.3% | 50.3% |  |  |  |  |  | 

Reference: ChEMBL document CHEMBL3352277, “Click approach to the discovery of 1,2,3-triazolylsalicylamides as potent Aurora kinase inhibitors” (Bioorg Med Chem, 2014)
